Here are results for two compounds from ChEMBL document CHEMBL3745635, “Cytotoxic Orbitide from the Latex of Croton urucurana” (J Nat Prod, 2015).

One series deals with MCF7. Description: Cytotoxicity against human MCF7 cells assessed as growth inhibition after 48 hrs by sulforhodamine B assay. The format is functional. The following applies: MCF7, 48 h. An outline of the steps: (§1)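 Cells seeded at 7.5 × 10^3 per well. Samples were dissolved in DMSO, aliquoted and stored at −20 °C. GI50 values are means of three independent experiments, each run in triplicate. Doxorubicin served as positive control.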

The nature of series [1]: Cytotoxicity against mouse NIH/3T3 cells assessed as growth inhibition after 48 hrs by sulforhodamine B assay. It is filed as cell-based, NIH3T3. In a few lines:
as §1

Another series has as its system 786-0. In words: Cytotoxicity against human 786-0 cells assessed as growth inhibition after 48 hrs by sulforhodamine B assay. It is filed as functional. The following applies: 786-0, 48 h. An outline of the steps:
as §1
Background: The SRB assay estimates cell density from bound dye.

Series [2] in a line: Cytotoxicity against human NCI-ADR-RES cells assessed as growth inhibition after 48 hrs by sulforhodamine B assay. It is filed as functional. An outline of the steps:
as §1

In another series the test system is HepG2. Description: Cytotoxicity against human HepG2 cells assessed as growth inhibition after 48 hrs by sulforhodamine B assay. The format is functional. Conditions: HepG2, 48 h. An outline of the steps: as §1
The subject of another series is HT-29. In words: Cytotoxicity against human HT-29 cells assessed as growth inhibition after 48 hrs by sulforhodamine B assay. The format is functional. The following applies: HT-29, 48 h. In a few lines: as §1
A short description of series [3]: Cytotoxicity against human PC3 cells assessed as growth inhibition after 48 hrs by sulforhodamine B assay. It is filed as functional. Conditions: PC-3, 48 h. In a few lines: as §1

Structures are written as SMILES. In brackets after ≈: the same amount, converted by molar mass. Residues, ends and D or L forms follow the SMILES beside them.

For orientation: GI50 means the concentration that inhibits growth by half. Consider `COc1cccc2c1C(=O)c1c(O)c3c(c(O)c1C2=O)C[C@@](O)(C(=O)CO)C[C@@H]3O[C@H]1C[C@H](N)[C@H](O)[C@H](C)O1` [DOXORUBICIN], for which the concentration for 50% growth inhibition (GI50) in the series on MCF7 was 0.07 µg/mL (≈ 0.129 µM); in the series with 786-0, 0.15 µg/mL (≈ 0.276 µM); in series [2], 5.1 µM; in the series on HepG2, 0.25 µg/mL (≈ 0.46 µM); with HT-29 it was 0.85 µg/mL (≈ 1.56 µM); in series [3] it was 0.22 µg/mL (≈ 0.405 µM). For the same compound, the concentration for 50% growth inhibition (GI50) at 48 h in series [1] is 4 µM.
`CC(C)C[C@@H]1NC(=O)[C@H](CO)NC(=O)CNC(=O)[C@H](CC(C)C)NC(=O)[C@H](CC(N)=O)NC(=O)CNC(=O)[C@H](Cc2ccccc2)NC(=O)[C@H](C)NC(=O)CNC1=O` (cyclo(AFGNLGSLG)): the GI50 was 35.5 µg/mL (≈ 43.4 µM) in the series with MCF7; 18.7 µg/mL (≈ 22.9 µM) in the series with 786-0; 4.8 µM in series [2]; 41.3 µg/mL (≈ 50.6 µM) in the series on HepG2; 37.3 µg/mL (≈ 45.6 µM) with HT-29; 29.8 µg/mL (≈ 36.5 µM) in series [3]. Besides, the 50% growth inhibitory concentration (GI50) at 48 h in series [1] is greater than 306 µM.
